For data set [1], the target named is T1, Phosphatidylcholine:ceramide cholinephosphotransferase 2 (Homo sapiens, UniProt Q8NHU3).
T1 sequence (Q8NHU3 whole entry): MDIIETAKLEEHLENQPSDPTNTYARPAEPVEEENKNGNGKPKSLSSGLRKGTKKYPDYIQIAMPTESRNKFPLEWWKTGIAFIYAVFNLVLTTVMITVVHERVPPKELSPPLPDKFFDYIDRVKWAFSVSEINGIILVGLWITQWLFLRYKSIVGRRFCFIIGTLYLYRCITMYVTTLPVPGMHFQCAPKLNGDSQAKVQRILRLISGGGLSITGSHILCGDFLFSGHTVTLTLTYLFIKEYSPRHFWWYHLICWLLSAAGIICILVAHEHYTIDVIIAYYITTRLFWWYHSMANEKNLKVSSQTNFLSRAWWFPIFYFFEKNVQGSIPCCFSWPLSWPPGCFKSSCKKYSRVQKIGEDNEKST
Kind of data set: Inhibition of SMS2 (unknown origin) over-expressed in H5 insect cell lysate using C6-NBD-Ceramide and DMPC as substrates preincubated for 30 mins followed by substrate addition and measured after 2 hrs by TLC or HPLC method. In kind it is subcellular.

Data set [2] in a line: AUC (0 to 8 hrs) in C57BL/6J mouse at 100 mg/kg/day, ig by HPLC-MS/MS analysis. In kind it is ADME, organism-based. As to conditions: in vivo, po. More on the design: dose 100 mg/kg/day, time < 8 hr, route intragastric. An outline of the steps: (§1)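 Male C57BL/6J mice, six to eight weeks old, about 20 g, fasted 12 h with free water. Given a single intragastric dose of 25, 50 or 100 mg/kg in 10% DMSO/30% PEG-100/0.9% NaCl. Blood taken retro-orbitally at 5 min to 8 h. Plasma protein-precipitated with methanol plus internal standard, then HPLC-MS/MS on a C18 column. Noncompartmental analysis, n = 6.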

A short description of data set [3]: Dose normalized AUC (0 to 8 hrs) in C57BL/6J mouse at 100 mg/kg/day, ig by HPLC-MS/MS analysis. In kind it is ADME, organism-based. As to conditions: in vivo, po. A digest of the protocol:
as §1

The nature of data set [4]: Tmax in C57BL/6J mouse at 100 mg/kg/day, ig by HPLC-MS/MS analysis. In kind it is ADME, organism-based. As to conditions: in vivo, po. An outline of the steps: (§2)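 Male C57BL/6J mice (6–8 weeks, ~20 g), fasted 12 h, given a single intragastric dose of 25, 50 or 100 mg/kg in 10% DMSO/30% PEG/0.9% NaCl. Retro-orbital blood at 5 min to 8 h; plasma protein-precipitated with methanol plus internal standard, assayed by LC-MS/MS; noncompartmental analysis. Mean ± SD, n = 6.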

A short description of data set [5]: MRT (0 to 8 hrs) in C57BL/6J mouse at 100 mg/kg/day, ig by HPLC-MS/MS analysis. As to conditions: in vivo, po. In kind it is ADME, organism-based. A digest of the protocol: as §2
A short description of data set [6]: AUC (0 to infinity) in C57BL/6J mouse at 50 mg/kg/day, ig by HPLC-MS/MS analysis. In kind it is ADME, organism-based. Also noted: dose 50 mg/kg/day, time infinity, route intragastric. As to conditions: in vivo, po. An outline of the steps: as §1
Data set [7] is described as follows: Half life in C57BL/6J mouse at 50 mg/kg/day, ig by HPLC-MS/MS analysis. The note with it: in vivo, po. The data set is classed as ADME, organism-based. An outline of the steps:
as §1

The nature of data set [8]: MRT (0 to infinity) in C57BL/6J mouse at 50 mg/kg/day, ig by HPLC-MS/MS analysis. The data set is classed as ADME, organism-based. The note with it: in vivo, po. An outline of the steps: as §2
Data set [9] is described as follows: AUC (0 to 8 hrs) in C57BL/6J mouse at 25 mg/kg/day, ig by HPLC-MS/MS analysis. The data set is classed as ADME, organism-based. More on the design: dose 25 mg/kg/day, time < 8 hr, route intragastric. As to conditions: in vivo, po. A digest of the protocol:
as §1

A short description of data set [10]: AUC (0 to infinity) in C57BL/6J mouse at 25 mg/kg/day, ig by HPLC-MS/MS analysis. In kind it is ADME, organism-based. More on the design: dose 25 mg/kg/day, time infinity, route intragastric. The note with it: in vivo, po. An outline of the steps: as §1
Data set [11] is described as follows: Cmax in C57BL/6J mouse at 25 mg/kg/day, ig by HPLC-MS/MS analysis. More on the design: dose 25 mg/kg/day, route intragastric. In kind it is ADME, organism-based. The note with it: in vivo, po. An outline of the steps:
as §1

A short description of data set [12]: Half life in C57BL/6J mouse at 25 mg/kg/day, ig by HPLC-MS/MS analysis. The note with it: in vivo, po. The data set is classed as ADME, organism-based. A digest of the protocol: as §1
Data set [13] concerns Mus musculus. Kind of data set: Down regulation of sphingomyelin levels in C57BL/6J mouse plasma at 100 mg/kg/day, ig qd for 7 days measured on day 3 and 7. The data set is classed as functional, organism-based. An outline of the steps:
(§3)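 C57BL/6J mice dosed by gavage at 100 mg/kg once daily for 7 days. Plasma SM sampled on days 0, 3 and 7. Plasma ALT and AST measured on day 7 by automated analyzer. Compared with vehicle, n = 10.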

Data set [14] relates to Mus musculus. The experiment in a line: Effect on plasma AST levels in C57BL/6J mouse at 100 mg/kg/day, ig qd for 7 days measured on day 7. The data set is classed as ADME, organism-based. The note with it: in vivo, po, 168 h. An outline of the steps: as §3
Data set [15] concerns Mus musculus. Kind of data set: Effect on body weight in apoE knockout mouse fed with western-type diet at 12.5 to 40 mg/kg/day, ig for 7 weeks. The data set is classed as ADME, organism-based. As to conditions: in vivo, po, 1176 h. An outline of the steps: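 ApoE KO mice on Western-type diet, dosed by gavage daily at 12.5 or 40 mg/kg for 7 weeks. Body weight recorded weekly throughout dosing and compared with vehicle, 10 mice per group.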

The subject of data set [16] is Mus musculus. The experiment in a line: Effect on plasma ALT level in apoE knockout mouse fed with western-type diet at 12.5 to 40 mg/kg/day, ig for 7 weeks. In kind it is ADME, organism-based. As to conditions: in vivo, po, 1176 h. A digest of the protocol: (§4)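 ApoE KO mice on Western-type diet, dosed by gavage at 12.5 or 40 mg/kg/day for 7 weeks, n = 10. Blood collected at 20 weeks of age. Plasma SM measured by a previously reported method. ALT and AST read on an automated biochemical analyzer.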

Data set [17] has as its system Mus musculus. The experiment in a line: Effect on plasma AST level in apoE knockout mouse fed with western-type diet at 12.5 to 40 mg/kg/day, ig for 7 weeks. In kind it is ADME, organism-based. The note with it: in vivo, po, 1176 h. An outline of the steps: as §4
The test system of data set [18] is Mus musculus. The experiment in a line: Anti-atherosclerotic activity in apoE knockout mouse fed with western-type diet assessed as reduction in plasma SM level at 40 mg/kg/day, ig for 7 weeks relative to control. The data set is classed as functional. More on the design: scale not given: the % may be the effect or the level left. An outline of the steps: as §4

Data set [19] has as its system Mus musculus. Kind of data set: Anti-atherosclerotic activity in apoE knockout mouse fed with western-type diet assessed as reduction in lymphocyte count at 12.5 mg/kg/day, ig for 7 weeks by flow cytometric analysis relative to control. In kind it is functional. Also noted: scale not given: the % may be the effect or the level left. An outline of the steps: (§5)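 ApoE KO mice started at 8 weeks old on Western-type diet for 6 weeks. Then dosed by gavage daily with vehicle, 12.5 or 40 mg/kg for 7 weeks with the diet continued, 10 mice per group. Blood single-cell suspensions stained with antibodies in PBS and analysed by flow cytometry. Mean ± SD, n = 5.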

In data set [20] the test system is Mus musculus. Kind of data set: Anti-atherosclerotic activity in apoE knockout mouse fed with western-type diet assessed as reduction in monocyte count at 12.5 mg/kg/day, ig for 7 weeks by flow cytometric analysis relative to control. Also noted: scale not given: the % may be the effect or the level left. In kind it is functional. A digest of the protocol: as §5
On the technique in general: A flow cytometer gives signals particle by particle.

Data set [21] relates to Mus musculus. Kind of data set: Anti-atherosclerotic activity in apoE knockout mouse fed with western-type diet assessed as reduction in monocyte count at 40 mg/kg/day, ig for 7 weeks by flow cytometric analysis relative to control. The data set is classed as functional. More on the design: scale not given: the % may be the effect or the level left. A digest of the protocol: as §5

In data set [22] the test system is Mus musculus. Kind of data set: Anti-atherosclerotic activity in apoE knockout mouse fed with western-type diet assessed as reduction in CD4+/CD8+ cell ratio at 40 mg/kg/day, ig for 7 weeks by flow cytometric analysis relative to control. The data set is classed as functional. More on the design: scale not given: the % may be the effect or the level left. An outline of the steps: as §5

Data set [23] concerns Mus musculus. Kind of data set: Anti-atherosclerotic activity in apoE knockout mouse fed with western-type diet assessed as reduction in macrophage content at 40 mg/kg/day, ig for 7 weeks by immunostaining assay relative to control. In kind it is functional. Also noted: scale not given: the % may be the effect or the level left. An outline of the steps:
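ApoE KO mice on Western-type diet, dosed by gavage at 12.5 or 40 mg/kg/day for 7 weeks. Aortic root sections 4 µm thick immunostained with MOMA-2: primary antibody 1 h at room temperature, biotinylated secondary, HRP-streptavidin, DAB, hematoxylin counterstain. Stained area quantified and expressed relative to vehicle.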

Activity calls are given as the source filed them. The rule behind the calls is not given here.

These results are taken from ChEMBL document CHEMBL4411297, “Discovery, synthesis and anti-atherosclerotic activities of a novel selective sphingomyelin synthase 2 inhibitor” (Eur J Med Chem, 2019).

A word on the IC50: it is the midpoint of a concentration-inhibition curve. As a reminder, the AUC is concentration integrated over time. The term Tmax denotes the time at which the peak concentration occurs. As a reminder, the MRT is the average time that molecules of a dose stay in the body. In general, AUC(0-inf) refers to the area under the concentration-time curve extrapolated to infinity. For orientation: half-life means the time in which the quantity being followed falls by half. By MRT inf is commonly meant the average time that molecules of a dose stay in the body. A word on the Cmax: it is the maximum level reached in the sampled fluid or tissue.

`CCc1ccccc1COc1ccccc1C(=O)Nc1cccnc1`: in [1], the IC50 was found to be 0.88 µM. Besides, the AUC at 8 h in [2] was determined as 13200 ng·h/mL; in data set [9], 1990 ng·h/mL. The compound also yielded an AUC/dose in [3] of 0.13 µg·h/mL. Further, in data set [4], the time of peak concentration (Tmax) is 6 min. This compound also had an MRT in data set [5] of 1.66 h. In addition, the area under the curve AUC(0-inf) in data set [6] turned out to be 6790 ng·h/mL; in data set [10] it was 2360 ng·h/mL. The half-life in data set [7] is 1.83 h; in [12] it was 3.22 h. The compound further showed an MRT inf in [8] of 2.28 h. The highest level in data set [11] (Cmax) was 2530 ng/mL. In addition, the outcome in the data set with Mus musculus [13] was Active. Besides, the Activity result is listed as “Non-Toxic” in the data set with Mus musculus [14]; “Non-Toxic” in the data set on Mus musculus [15]; “Non-Toxic” in the data set with Mus musculus [16]; “Non-Toxic” in the data set with Mus musculus [17]; 41% in the data set on Mus musculus [18]; 21% in the data set on Mus musculus [19]. Moreover, the Activity in the data set on Mus musculus [20] is listed as 51%; in the data set with Mus musculus [21] it was 50%; in the data set on Mus musculus [22] it was 37%; in the data set with Mus musculus [23], 55%.
